Results as given in ChEMBL document CHEMBL3856184, “Tyrosol and hydroxytyrosol derivatives as antitrypanosomal and antileishmanial agents” (Eur J Med Chem, 2016).

How the values were obtained:
[1] = test system: Leishmania donovani; experiment: Antileishmanial activity against Leishmania donovani MHOM/ET/67/HU3 axenic amastigotes at 20 uM after 72 hrs by resazurin-based assay relative to control; format: functional; details: MHOM/ET/67/HU3, 72 h
Procedure, shortened: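 Axenic amastigotes grown in Schneider medium with 20% hiFBS, pH 5.4, 37 °C, 5% CO₂. 10⁶ parasites/ml exposed to a single 20 μM concentration for 72 h at 37 °C. Viability read by resazurin assay, reported as percent inhibition.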

[2] = Selectivity index, ratio of IC50 for human MRC5 cells to IC50 for bloodstream form of Trypanosoma brucei brucei S16; format: toxicity, cell-based; details: read-out: Ratio IC50
[3] = test system: Leishmania donovani; experiment: Antileishmanial activity against Leishmania donovani MHOM/ET/67/HU3 intracellular amastigotes infected in human THP1 cells after 72 hrs by luciferase coupled luminescence assay; format: functional, cell-based; details: MHOM/ET/67/HU3, THP-1, 72 h
Procedure, shortened: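 Luciferase-expressing parasite line. THP-1 cells differentiated with 20 ng/mL PMA for 48 h, then 24 h in fresh medium, seeded at 3x10⁴ macrophages/well and infected with late-stage promastigotes at a macrophage:parasite ratio of 1:10. Infected cultures exposed to a range of concentrations in RPMI 1640 with 10% hiFBS at 37 °C, 5% CO₂ for 72 h, then lysed. Luminescence read as intracellular parasite growth.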

[4] = test system: Trypanosoma brucei brucei; experiment: Potency index, ratio of IC50 for hydroxytyrosol to IC50 for test compound against bloodstream form of Trypanosoma brucei brucei S16; format: functional
[5] = Cytotoxicity against human MRC5 cells assessed as inhibition of cell proliferation measured after 72 hrs by MTT assay; format: toxicity, cell-based
Procedure, shortened: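 SV-40 transformed fetal lung fibroblasts kept in DMEM with 10% hiFBS and penicillin/streptomycin at 37 °C, 5% CO₂. Cells trypsinized, seeded at 4 x 10⁴ cell/ml and exposed to increasing concentrations for 72 h at 37 °C. Viability read by colorimetric MTT. EC₅₀ taken as the concentration reducing growth by 50% versus untreated cells.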

[6] = test system: Trypanosoma brucei brucei; experiment: Antitrypanosomal activity against bloodstream form of Trypanosoma brucei brucei S16 assessed as inhibition of proliferation measured after 72 hrs by alamarBlue assay; format: functional; details: S16, 72 h
Procedure, shortened: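 Bloodstream forms cultured in HMI-9 with 10% hiFBS at 37 °C, 5% CO₂. Seeded at 1 × 10⁴ per mL with increasing compound concentrations for 72 h under the same conditions. Proliferation read by alamarBlue fluorescence, excitation 550 nm and emission 590 nm.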

[7] = test system: Trypanosoma brucei brucei; experiment: Potency index, ratio of IC50 for tyrosol to IC50 for test compound against bloodstream form of Trypanosoma brucei brucei S16; format: functional
[8] = test system: Leishmania donovani; experiment: Potency index, ratio of IC50 for tyrosol to IC50 for test compound against intracellular amastigotes of Leishmania donovani MHOM/ET/67/HU3 infected in human THP1 cells; format: functional, THP-1
[9] = Selectivity index, ratio of IC50 for human MRC5 cells to IC50 for intracellular amastigotes of Leishmania donovani MHOM/ET/67/HU3 infected in human THP1 cells; format: toxicity, cell-based; details: read-out: Ratio IC50
[10] = test system: Trypanosoma brucei rhodesiense; experiment: Antitrypanosomal activity against Trypanosoma brucei rhodesiense; format: functional

Compound | inhibition at 20 µM [1] | selectivity ratio [2] | IC50 [3] | Ratio IC50 [4] | IC50 at 72 h [5] | IC50 [6] | Ratio IC50 [7] | Ratio IC50 [8] | selectivity ratio [9] | IC50 [10]
CCCCCCCCCCCC(=O)OCCc1ccc(O)c(O)c1 | 56% | 101 to 106 | > 10 µM | 132 | 38.1 µM | 0.36 µM |  |  |  | 
CCCCCCCCCCCC(=O)NCCc1ccc(O)c(O)c1 |  | > 5 |  | 5 | > 50 µM | 8.74 µM |  |  |  | 
CCCCCCCCCCCC(=O)OCCc1ccc(O)cc1 | 32% | 4.1 |  |  | 67.2 µM | 16.2 µM | 0.52 |  |  | 
CCCCCCCCCCCC(=O)OCCc1ccc2c(c1)OCO2 |  | > 5 |  | >5 | > 50 µM | > 10 µM |  |  |  | 
CCCCCCCC(=O)OCCc1ccc(O)cc1 | 46% | 2.3 | > 10 µM |  | 133 µM | 56.8 µM | 0.22 | 1 | 13.3 | 
Cc1ccc(C(=O)Nc2ccc(S(=O)(=O)O)c3cc(S(=O)(=O)O)cc(S(=O)(=O)O)c23)cc1NC(=O)c1cccc(NC(=O)Nc2cccc(C(=O)Nc3cc(C(=O)Nc4ccc(S(=O)(=O)O)c5cc(S(=O)(=O)O)cc(S(=O)(=O)O)c45)ccc3C)c2)c1 [SURAMIN] |  |  |  |  |  | 0.038 µM |  |  |  | 
CCCCCCCCCCOCCc1ccc(OCc2ccc(OC)cc2)c(OCc2ccc(OC)cc2)c1 |  | > 5 |  | >5 | > 50 µM | > 10 µM |  |  |  | 
CCCCCCCCCCCCCC(=O)OCCc1ccc(O)c(O)c1 | 53% | > 22 | > 10 µM | 21 | > 50 µM | 2.29 µM |  |  |  | 
CCCCCCCCCCOCCc1ccc(O)c(O)c1 |  | > 38 |  | 37 | > 50 µM | 1.29 µM |  |  |  | 
O=S(=O)([O-])Oc1ccc(CCO)cc1.[K+] | 36% | 2.6 |  |  | 106 µM | 41.6 µM | 0.16 |  |  | 
CCCCCCCCCCCCNC(=S)NCCc1ccc(O)c(O)c1 |  | 4 |  | 62 | 2.96 µM | 0.77 µM |  |  |  | 
CC(=O)OCCc1ccc(O)c(O)c1 | 48% | > 1 | > 10 µM | 1 | > 50 µM | 43.4 µM |  |  |  | 
CCCCCCCCCCCCOCCc1ccc(O)c(O)c1 |  | 21 |  | 75 | 13.2 µM | 0.63 µM |  |  |  | 
CCCCCCCCCC(=O)OCCc1ccc(O)c(O)c1 [HYDROXYTYROSOL DECANOATE] | 54% | 118 | 8.44 µM | 79 | 71.1 µM | 0.6 µM |  |  | 8.4 | 
CCCCCCCCCC(=O)OCCc1ccc2c(c1)OCO2 |  | > 5 |  | >5 | > 50 µM | > 10 µM |  |  |  | 
CCCCCCCCCCCCSCCc1ccc(OCc2ccc(OC)cc2)c(OCc2ccc(OC)cc2)c1 |  | > 5 |  | 5 | > 50 µM | > 10 µM |  |  |  | 
CCCCCCCCCCCCSCCc1ccc(OCc2ccccc2)c(OCc2ccccc2)c1 |  | > 5 |  | 5 | > 50 µM | > 10 µM |  |  |  | 
O=C(O)[C@H]1O[C@@H](Oc2ccc(CCO)cc2)[C@H](O)[C@@H](O)[C@@H]1O | 36% | 1.8 |  |  | 110 µM | 61.5 µM | 0.17 |  |  | 
C[C@@H]1[C@H](O)[C@@H](C)/C=C/C=C/C=C/C=C/C=C/C=C/C=C/[C@H](O[C@@H]2O[C@H](C)[C@@H](O)[C@H](N)[C@@H]2O)C[C@@H]2O[C@](O)(C[C@@H](O)C[C@@H](O)[C@H](O)CC[C@@H](O)C[C@@H](O)CC(=O)O[C@H]1C)C[C@H](O)[C@H]2C(=O)O [AMPHOTERICIN B] |  |  | 0.1 µM |  |  |  |  |  |  | 
CC(=O)OCCc1ccc(O)cc1 | 28% | 1.4 |  |  | 114 µM | 79.4 µM | 0.13 |  |  | 
Oc1ccc(CCN=C=S)cc1O |  | 2 |  | 5 | 21.1 µM | 9.87 µM |  |  |  | 
NCCc1ccc(O)c(O)c1 [DOPAMINE] |  | 7 |  | 5 | 68.9 µM | > 10 µM |  |  |  | 
CCCCCCCCCC(=O)NCCc1ccc(O)c(O)c1 |  | > 5 |  | 5 | > 50 µM | > 10 µM |  |  |  | 
CCCCCCCC(=O)OCCc1ccc(O)c(O)c1 | 45% | 11 | > 10 µM | 5 | 104 µM | 9.6 µM |  |  | 10.3 | 
OCCc1ccc(O)cc1 [TYROSOL] | 50% | > 5 | > 10 µM |  | > 500 µM | > 10 µM |  |  | 5 | > 15 µM
CCCCCCCCCCNC(=S)NCCc1ccc(O)c(O)c1 |  | 33 |  | 64 | 24.8 µM | 0.74 µM |  |  |  | 
CCCCCCCCCCCCCCCC(=O)OCCc1ccc(O)c(O)c1 [HYDROXYTYROSOL PALMITATE] | 52% | > 21 | > 10 µM | 20 | > 50 µM | 2.43 µM |  |  |  | 
CCCC(=O)OCCc1ccc(O)c(O)c1 [HYDROXYTYROSOL BUTANOATE] | 48% | 8 | > 10 µM | 5 | 71.5 µM | 9.4 µM |  |  | 7.1 | 
CCCCCC(=O)OCCc1ccc(O)cc1 | 44% | 2.8 | > 10 µM |  | 166 µM | 59.1 µM | 0.16 | 1 | 16.6 | 
CCCCCCCCCCOCCc1ccc(OCc2ccccc2)c(OCc2ccccc2)c1 |  | > 5 |  | >5 | > 50 µM | > 10 µM |  |  |  | 
